Test results taken from ChEMBL document CHEMBL1143020, “Antimalarial activity of 1-aryl-3,3-dialkyltriazenes” (2007).

Legend:
Assay type in all cases: functional
Mus musculus [1] = assay: Survival rate in Plasmodium berghei NK65 infected JCL-ICR mice (Mus musculus) at 100 mg/kg body weight after 14 days; details: 336 h
Procedure, shortened: (§1)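 Female JCL-ICR mice (4–5 weeks), 5 per group, were infected i.p. on day 0 with 0.2 mL of a 1:100 saline dilution of donor-mouse blood (3.3×10^6 parasitized erythrocytes). Triazenes were dosed at 100 mg/kg in 5% gum arabic or corn oil, and chloroquine at 50 mg/kg, twice, at 2 and 48 h post-infection. Controls got 5% gum arabic. Mice were monitored daily, with survival rate at day 14.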

Plasmodium berghei [2] = assay: Antimalarial activity as parasitaemia after 3 days against Plasmodium berghei NK65 infected JCL-ICR mice (Mus musculus) at 100 mg/kg
Procedure, shortened: (§2)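 Female mice aged 4–5 weeks, 5 per group, were infected ip on day 0 with 0.2 mL of 1:100 donor blood in saline (3.3×10^6 parasitized erythrocytes). 100 mg/kg was given twice, at 2 and 48 h post-infection, in 5% gum arabic/saline (solids) or corn oil (oils). Tail-blood thin smears on days 3, 7 and 14 were methanol-fixed and Giemsa-stained (2%, 2 h). % infected erythrocytes was counted microscopically.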

Plasmodium berghei [3] = assay: Antimalarial activity as parasitaemia after 7 days against Plasmodium berghei NK65 infected JCL-ICR mice (Mus musculus) at 100 mg/kg; procedure, shortened: as §2
Plasmodium berghei [4] = assay: Antimalarial activity as parasitaemia after 14 days against Plasmodium berghei NK65 infected JCL-ICR mice (Mus musculus) at 100 mg/kg; procedure, shortened: as §2
Mus musculus [5] = assay: Survival rate in Plasmodium berghei NK65 infected JCL-ICR mice (Mus musculus) at 50 mg/kg body weight after 14 days; details: 336 h; procedure, shortened: as §1
Plasmodium berghei [6] = assay: Antimalarial activity as parasitaemia after 7 days against Plasmodium berghei NK65 infected JCL-ICR mice (Mus musculus) at 50 mg/kg
Procedure, shortened: (§3)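 Chloroquine reference arm: 5 female mice aged 4–5 weeks per group, infected ip on day 0 with 0.2 mL of 1:100 diluted donor blood (3.3×10^6 parasitized erythrocytes). 50 mg/kg was given at 2 and 48 h post-infection. On days 7 and 14, tail-blood smears were methanol-fixed and stained with 2% Giemsa for 2 h, and % parasitized erythrocytes was scored by microscopy.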

Plasmodium berghei [7] = assay: Antimalarial activity as parasitaemia after 14 days against Plasmodium berghei NK65 infected JCL-ICR mice (Mus musculus) at 50 mg/kg; procedure, shortened: as §3

Row | SMILES | survival at 100 mg/kg (Mus musculus [1]) [%] | Activity (Plasmodium berghei [2]) [%] | Activity (Plasmodium berghei [3]) [%] | Activity (Plasmodium berghei [4]) [%] | survival at 50 mg/kg (Mus musculus [5]) [%] | Activity (Plasmodium berghei [6]) [%] | Activity (Plasmodium berghei [7]) [%]
1 | FC(F)(F)c1ccc(/N=N/N2CCCCC2)cc1 | 0 | 2.3 | 44.6 |  |  |  | 
2 | FC(F)(F)c1ccc(/N=N/N2CCCC2)cc1 | 0 | 2.9 | 66.3 |  |  |  | 
3 | Cc1cccc(C)c1/N=N/N1CCCC1 | 40 | 5.6 | 54.6 | 81.7 |  |  | 
4 | Cc1cc(C)c(/N=N/N2CCCCC2)c(C)c1 | 0 | 4.2 | 76.4 |  |  |  | 
5 | Cc1cccc(C)c1/N=N/N(C)C | 0 | 1.7 | 53.9 |  |  |  | 
6 | CCN(CC)CCCC(C)Nc1ccnc2cc(Cl)ccc12 (configuration not stated) [CHLOROQUINE] |  |  |  |  | 100 | <1 | 8.5
7 | Cc1cc(C)c(/N=N/N2CCCC2)c(C)c1 | 60 | 4.1 | 38.5 | 74.6 |  |  | 
8 | Cc1cc(C)c(/N=N/N(C)C)c(C)c1 | 40 | 4.4 | 12.4 | 73.3 |  |  | 
9 | Cc1cccc(C)c1/N=N/N1CCCCC1 | 0 | 4.2 | 76.4 |  |  |  | 
10 | CN(C)/N=N/c1ccc(C(F)(F)F)cc1 | 80 | 4.8 | 17.6 | 67.9 |  |  | 
11 | CN(C)/N=N/c1ccc(Cl)cc1 | 60 | 4.8 | 27 | 62.5 |  |  | 
12 | CN(C)/N=N/c1ccc(F)cc1 | 20 | 1.7 | 53.5 | 60.4 |  |  | 
